According to ChEMBL document CHEMBL1134692, “QSAR study on the contribution of log P and E(s) to the in vitro antiprotozoal activity of glutathione derivatives” (J Med Chem, 2001):

What was measured:
[1] = Partition coefficient (logP); assay type: physicochemical; conditions: octanol/water
[2] = Relative toxicity was evaluated as ED50 for KB cell line to that of ED50 for T.B. brucei; assay type: organism-based; conditions: trypanosoma brucei brucei, KB cells versus Trypanosoma brucei brucei; read-out: Relative toxicity
Procedure, shortened: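 Ratio of ED50 against KB cells to ED50 against T. b. brucei bloodstream forms, each from the 3-day Alamar Blue assays.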

[3] = Evaluated for its inhibitory activity against KB cells; assay type: functional; conditions: Homo sapiens, read-out: ED50 (the source's name)
Procedure, shortened: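 KB cells (human oral pharyngeal carcinoma) grown in RPMI with 10% calf foetal serum at 37 °C, 5% CO2 in humidified air. Exposed to compound for 3 days under the same conditions, then viability read by Alamar Blue assay; ED50 reported.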

[4] = test system: Trypanosoma brucei brucei; experiment: Inhibitory activity against Trypanosoma brucei; assay type: functional; conditions: read-out: ED50 (the source's name)
Procedure, shortened: (§1)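 T. b. brucei S427 bloodstream trypomastigotes kept in HMI-18 with 20% heat-inactivated FCS at 37 °C, 5% CO2. Parasites at 2 × 10^5/mL were mixed 1:1 with compound, run in triplicate as a 3-fold dilution series from 30 μM top. Incubated 3 days at 37 °C; Alamar Blue read-out on day 3 gave ED50. Pentamidine positive control.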

Trypanosoma cruzi [5] = experiment: Evaluated for its inhibitory activity against Trypanosoma cruzi; assay type: functional; conditions: read-out: ED50 (the source's name)
Procedure, shortened: (§2)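 Starch-elicited female CD1 mouse peritoneal macrophages (4 × 10^4/well, RPMI-1640, 10% HIFCS) were infected after 24 h at 5:1 with T. cruzi Y trypomastigotes derived from MDCK cultures. Drug was applied as a 3-fold dilution series in quadruplicate for 3 days. Activity was the percentage of macrophages cleared of amastigotes. Nifurtimox control.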

Trypanosoma cruzi [6] = experiment: (§3) Percent decrease in viable parasitesrelative to the control; assay type: functional
Procedure, shortened: (§4)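 Single concentration of 30 μM in the intracellular amastigote macrophage assays. Inhibition is expressed as the percent decrease in viable parasites relative to untreated control.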

Leishmania donovani [7] = experiment: as §3; assay type: functional; procedure, shortened: as §4
Leishmania donovani [8] = experiment: Inhibitory activity against Leishmania donovani; assay type: functional; conditions: read-out: ED50 (the source's name)
Procedure, shortened: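 Starch-elicited peritoneal macrophages from female CD1 mice were plated at 4 × 10^4/well in RPMI-1640 with 10% HIFCS. After 24 h they were infected at 10:1 with L. donovani amastigotes (MHOM/ET/67/L82, hamster-passaged). Drug was given as a 3-fold dilution series in quadruplicate for 5 days. Activity was scored as the percentage of macrophages cleared of amastigotes. Sodium stibogluconate control.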

Leishmania donovani [9] = experiment: (§5) Percent decrease in viable parasitesrelative to the control at 30 uM; assay type: functional; procedure, shortened: as §4
Trypanosoma cruzi [10] = experiment: as §5; assay type: functional; procedure, shortened: as §4
Trypanosoma cruzi [11] = experiment: Evaluated for its inhibitory activity against Trypanosoma cruzi; NA= not active at 30 umol; assay type: functional, organism-based; procedure, shortened: as §2
[12] = test system: Trypanosoma brucei brucei; experiment: Compound was evaluated for its inhibitory activity against Trypanosoma brucei; NA= not active at 30 umol; assay type: functional, organism-based; procedure, shortened: as §1

SMILES	logP [1]	selectivity ratio [2]	EC50 [3] [µM]	EC50 [4] [µM]	EC50 (Trypanosoma cruzi [5]) [µM]	Inhibition (Trypanosoma cruzi [6]) [%]	Inhibition (Leishmania donovani [7]) [%]	EC50 (Leishmania donovani [8]) [µM]	inhibition at 30 µM (Leishmania donovani [9]) [%]	inhibition at 30 µM (Trypanosoma cruzi [10]) [%]	Activity against T. cruzi (Trypanosoma cruzi [11])	NA [12]
O=C(CCC(NC(=O)OCc1ccccc1)C(=O)OC1CCCCC1)NC(CSc1ccc([N+](=O)[O-])cc1[N+](=O)[O-])C(=O)NCC(=O)OC1CCCCC1 (stereo unspecified)	6.65	243	51	0.21								
O=C(CCC(NC(=O)OCc1ccccc1)C(=O)OCCF)NC(CSc1ccc([N+](=O)[O-])cc1[N+](=O)[O-])C(=O)NCC(=O)OCCF (stereo unspecified)	2.97	0.99	15.2	21.8	> 30	8	26	> 30				
CCC(C)OC(=O)CNC(=O)C(CSc1ccc([N+](=O)[O-])cc1[N+](=O)[O-])NC(=O)CCC(NC(=O)OCc1ccccc1)C(=O)OC(C)CC (stereo unspecified)	4.91	150	> 300	2				> 30	36			
O=C(CCC(NC(=O)OCc1ccccc1)C(=O)OCCCCl)NC(CSc1ccc([N+](=O)[O-])cc1[N+](=O)[O-])C(=O)NCC(=O)OCCCCl (stereo unspecified)	4.58	0.8	0.39	1.05	> 30	35		> 30				
COCCOC(=O)CNC(=O)C(CSc1ccc([N+](=O)[O-])cc1[N+](=O)[O-])NC(=O)CCC(NC(=O)OCc1ccccc1)C(=O)OCCOC (stereo unspecified)	1.56	0.07	0.7	10				20				
CCCCCCOC(=O)CNC(=O)C(CSc1ccc([N+](=O)[O-])cc1[N+](=O)[O-])NC(=O)CCC(NC(=O)OCc1ccccc1)C(=O)OCCCCCC (stereo unspecified)	7.02	18.8	109	5.8	> 30	36		> 30				
CC(C)C(C)OC(=O)CNC(=O)C(CSc1ccc([N+](=O)[O-])cc1[N+](=O)[O-])NC(=O)CCC(NC(=O)OCc1ccccc1)C(=O)OC(C)C(C)C (stereo unspecified)	5.75	24	245	6	< 30			13.4		64		
COC(=O)CNC(=O)C(CSc1ccc([N+](=O)[O-])cc1[N+](=O)[O-])NC(=O)CCC(NC(=O)OCc1ccccc1)C(=O)O (stereo unspecified)	1.32							> 30				
O=C(CCC(NC(=O)OCc1ccccc1)C(=O)OCCCCCl)NC(CSc1ccc([N+](=O)[O-])cc1[N+](=O)[O-])C(=O)NCC(=O)OCCCCCl (stereo unspecified)	5.56	0.12	0.38	3.05	28			> 30				
CCCC(C)OC(=O)CNC(=O)C(CSc1ccc([N+](=O)[O-])cc1[N+](=O)[O-])NC(=O)CCC(NC(=O)OCc1ccccc1)C(=O)OC(C)CCC (stereo unspecified)	5.89	118	393	3.34	> 30			> 30	25	17		
CC(C)OC(=O)CNC(=O)C(CSc1ccc([N+](=O)[O-])cc1[N+](=O)[O-])NC(=O)CCC(NC(=O)OCc1ccccc1)C(=O)OC(C)C (stereo unspecified)	3.93	13.5	269	20				7.8			not active at 30 umol	
O=C(CCC(NC(=O)OCc1ccccc1)C(=O)OC1CCCC1)NC(CSc1ccc([N+](=O)[O-])cc1[N+](=O)[O-])C(=O)NCC(=O)OC1CCCC1 (stereo unspecified)	5.67	280	50.5	0.18	> 30			29.6		30		
CC(C)CCC(C)OC(=O)CNC(=O)C(CSc1ccc([N+](=O)[O-])cc1[N+](=O)[O-])NC(=O)CCC(NC(=O)OCc1ccccc1)C(=O)OC(C)CCC(C)C (stereo unspecified)	7.71	> 9	> 300	34.8				> 30	70			
CC(C)CC(C)OC(=O)CNC(=O)C(CSc1ccc([N+](=O)[O-])cc1[N+](=O)[O-])NC(=O)CCC(NC(=O)OCc1ccccc1)C(=O)OC(C)CC(C)C (stereo unspecified)	6.73	173	43.2	0.25	> 30			> 30	8	31		
CCCOC(=O)CNC(=O)C(CSc1ccc([N+](=O)[O-])cc1[N+](=O)[O-])NC(=O)CCC(NC(=O)OCc1ccccc1)C(=O)O (stereo unspecified)	2.31							> 30			not active at 30 umol	not active at 30 umol
CCOC(=O)CNC(=O)C(CSc1ccc([N+](=O)[O-])cc1[N+](=O)[O-])NC(=O)CCC(NC(=O)OCc1ccccc1)C(=O)O (stereo unspecified)	1.82							> 30				
CCC(CC)OC(=O)CNC(=O)C(CSc1ccc([N+](=O)[O-])cc1[N+](=O)[O-])NC(=O)CCC(NC(=O)OCc1ccccc1)C(=O)OC(CC)CC (stereo unspecified)	5.89	57	213	3.74				> 30	17			
CCCCOC(=O)C(CCC(=O)NC(CSc1ccc([N+](=O)[O-])cc1[N+](=O)[O-])C(=O)NCC(=O)O)NC(=O)OCc1ccccc1 (stereo unspecified)	2.8			10.3	> 30		12	> 30				
CCC(C)OC(=O)CNC(=O)C(CSc1ccc([N+](=O)[O-])cc1[N+](=O)[O-])NC(=O)CCC(NC(=O)OCc1ccccc1)C(=O)O (stereo unspecified)	2.72			20				20			not active at 30 umol	
O=C(CCC(NC(=O)OCc1ccccc1)C(=O)OCCCl)NC(CSc1ccc([N+](=O)[O-])cc1[N+](=O)[O-])C(=O)NCC(=O)OCCCl (stereo unspecified)	3.6	101	49.5	0.49				9.92				
CCCCC(C)OC(=O)CNC(=O)C(CSc1ccc([N+](=O)[O-])cc1[N+](=O)[O-])NC(=O)CCC(NC(=O)OCc1ccccc1)C(=O)OC(C)CCCC (stereo unspecified)	6.87	46	178	5.2	> 30			> 30	6	21		
CC(C)OC(=O)CNC(=O)C(CSc1ccc([N+](=O)[O-])cc1[N+](=O)[O-])NC(=O)CCC(NC(=O)OCc1ccccc1)C(=O)O (stereo unspecified)	2.23										not active at 30 umol	not active at 30 umol
CCCCCCCCOC(=O)CNC(=O)C(CSc1ccc([N+](=O)[O-])cc1[N+](=O)[O-])NC(=O)CCC(NC(=O)OCc1ccccc1)C(=O)OCCCCCCCC (stereo unspecified)	8.99		95.3				11	> 30			not active at 30 umol	not active at 30 umol
CCCC(CC)OC(=O)CNC(=O)C(CSc1ccc([N+](=O)[O-])cc1[N+](=O)[O-])NC(=O)CCC(NC(=O)OCc1ccccc1)C(=O)OC(CC)CCC (stereo unspecified)	6.87											
